# Calls of active or inactive are those of the source. The rule behind the calls is not given here.
# Columns and labels:
# Format in all cases: cell-based
# Conditions in all cases: BaF3
# [1] = biological target: Tyrosine-protein kinase Yes (Homo sapiens) (UniProt P07947); test: Inhibition of YES (unknown origin) transfected in mouse Ba/F3 cells at 5 uM after 24 hrs
# [2] = biological target: T1, Tyrosine-protein kinase receptor TYRO3 (Homo sapiens) (UniProt Q06418); test: Inhibition of TYRO3 (unknown origin) transfected in mouse Ba/F3 cells at 5 uM after 24 hrs
# T1 sequence (whole entry): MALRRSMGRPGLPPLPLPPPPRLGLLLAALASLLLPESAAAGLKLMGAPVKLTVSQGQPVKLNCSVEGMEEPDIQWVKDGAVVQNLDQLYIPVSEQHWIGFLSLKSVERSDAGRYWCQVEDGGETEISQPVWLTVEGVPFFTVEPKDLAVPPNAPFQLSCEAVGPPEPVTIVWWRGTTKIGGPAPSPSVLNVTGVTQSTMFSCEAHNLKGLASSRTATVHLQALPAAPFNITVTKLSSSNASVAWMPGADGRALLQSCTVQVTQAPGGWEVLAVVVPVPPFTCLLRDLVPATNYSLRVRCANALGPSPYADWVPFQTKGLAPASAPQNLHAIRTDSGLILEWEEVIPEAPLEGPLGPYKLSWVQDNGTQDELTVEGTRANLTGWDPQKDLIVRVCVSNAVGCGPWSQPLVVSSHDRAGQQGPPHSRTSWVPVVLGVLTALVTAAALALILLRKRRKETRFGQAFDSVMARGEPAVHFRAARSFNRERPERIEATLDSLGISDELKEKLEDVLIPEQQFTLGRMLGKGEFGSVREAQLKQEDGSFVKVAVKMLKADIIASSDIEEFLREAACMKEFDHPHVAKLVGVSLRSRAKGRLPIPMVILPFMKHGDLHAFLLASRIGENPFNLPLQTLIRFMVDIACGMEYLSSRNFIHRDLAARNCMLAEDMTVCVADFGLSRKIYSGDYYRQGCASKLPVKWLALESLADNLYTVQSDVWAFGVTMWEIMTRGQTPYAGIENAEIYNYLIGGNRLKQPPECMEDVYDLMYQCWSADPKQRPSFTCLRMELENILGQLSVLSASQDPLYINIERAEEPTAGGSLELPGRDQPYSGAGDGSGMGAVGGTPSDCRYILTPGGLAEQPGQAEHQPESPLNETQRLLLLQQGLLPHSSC
# [3] = biological target: T2, Tyrosine-protein kinase Mer (Homo sapiens) (UniProt Q12866); test: Inhibition of MERTK (unknown origin) transfected in mouse Ba/F3 cells at 5 uM after 24 hrs
# T2 sequence (whole entry): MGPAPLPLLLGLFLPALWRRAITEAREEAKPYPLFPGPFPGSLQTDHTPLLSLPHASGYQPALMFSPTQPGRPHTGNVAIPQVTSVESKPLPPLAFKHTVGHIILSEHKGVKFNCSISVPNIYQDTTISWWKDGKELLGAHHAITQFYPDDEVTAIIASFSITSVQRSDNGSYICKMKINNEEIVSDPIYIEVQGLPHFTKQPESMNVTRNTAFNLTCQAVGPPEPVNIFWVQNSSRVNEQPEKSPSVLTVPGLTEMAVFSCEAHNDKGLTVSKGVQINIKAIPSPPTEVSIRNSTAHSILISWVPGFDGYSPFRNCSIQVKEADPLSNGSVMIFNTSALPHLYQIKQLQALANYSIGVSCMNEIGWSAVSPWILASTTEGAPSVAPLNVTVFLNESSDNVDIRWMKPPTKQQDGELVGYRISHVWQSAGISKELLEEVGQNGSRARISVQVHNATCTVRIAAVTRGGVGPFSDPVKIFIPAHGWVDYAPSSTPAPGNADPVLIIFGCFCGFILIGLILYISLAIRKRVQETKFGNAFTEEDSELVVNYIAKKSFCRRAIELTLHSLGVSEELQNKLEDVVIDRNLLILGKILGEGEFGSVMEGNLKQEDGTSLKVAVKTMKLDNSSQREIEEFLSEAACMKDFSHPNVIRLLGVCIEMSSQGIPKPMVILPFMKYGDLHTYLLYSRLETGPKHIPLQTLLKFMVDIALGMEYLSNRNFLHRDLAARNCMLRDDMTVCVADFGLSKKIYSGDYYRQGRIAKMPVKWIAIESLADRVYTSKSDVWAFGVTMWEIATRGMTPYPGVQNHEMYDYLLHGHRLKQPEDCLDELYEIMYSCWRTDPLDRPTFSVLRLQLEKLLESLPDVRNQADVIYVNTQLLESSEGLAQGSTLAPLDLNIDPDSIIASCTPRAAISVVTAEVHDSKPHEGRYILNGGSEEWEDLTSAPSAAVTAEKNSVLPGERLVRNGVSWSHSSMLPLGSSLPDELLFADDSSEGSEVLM
# [4] = biological target: Tyrosine-protein kinase HCK (Homo sapiens) (UniProt P08631); test: Inhibition of HCK (unknown origin) transfected in mouse Ba/F3 cells at 5 uM after 24 hrs
# Method in brief: (§1)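 Kinase specificity panel: each Ba/F3 line transformed with one of 24 tyrosine kinases depends on that kinase to grow. Cells were given compound at 1 or 5 µM for 24 h, with DMSO as comparator. Percentage growth was read by ATP-lite luminescence and reported as mean ± SEM.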
# [5] = biological target: Epidermal growth factor receptor (Homo sapiens) (UniProt P00533); test: Inhibition of EGFR (unknown origin) transfected in mouse Ba/F3 cells at 5 uM after 24 hrs; method in brief: as §1
# [6] = biological target: Tyrosine-protein kinase receptor UFO (Homo sapiens) (UniProt P30530); test: Inhibition of AXL (unknown origin) transfected in mouse Ba/F3 cells at 5 uM after 24 hrs; method in brief: as §1
# [7] = biological target: Tyrosine-protein kinase ABL2 (Homo sapiens) (UniProt P42684); test: Inhibition of ABL2 (unknown origin) transfected in mouse Ba/F3 cells at 5 uM after 24 hrs; method in brief: as §1
# Tyrosine-protein kinase ABL2 (Homo sapiens), sequence (P42684 whole entry): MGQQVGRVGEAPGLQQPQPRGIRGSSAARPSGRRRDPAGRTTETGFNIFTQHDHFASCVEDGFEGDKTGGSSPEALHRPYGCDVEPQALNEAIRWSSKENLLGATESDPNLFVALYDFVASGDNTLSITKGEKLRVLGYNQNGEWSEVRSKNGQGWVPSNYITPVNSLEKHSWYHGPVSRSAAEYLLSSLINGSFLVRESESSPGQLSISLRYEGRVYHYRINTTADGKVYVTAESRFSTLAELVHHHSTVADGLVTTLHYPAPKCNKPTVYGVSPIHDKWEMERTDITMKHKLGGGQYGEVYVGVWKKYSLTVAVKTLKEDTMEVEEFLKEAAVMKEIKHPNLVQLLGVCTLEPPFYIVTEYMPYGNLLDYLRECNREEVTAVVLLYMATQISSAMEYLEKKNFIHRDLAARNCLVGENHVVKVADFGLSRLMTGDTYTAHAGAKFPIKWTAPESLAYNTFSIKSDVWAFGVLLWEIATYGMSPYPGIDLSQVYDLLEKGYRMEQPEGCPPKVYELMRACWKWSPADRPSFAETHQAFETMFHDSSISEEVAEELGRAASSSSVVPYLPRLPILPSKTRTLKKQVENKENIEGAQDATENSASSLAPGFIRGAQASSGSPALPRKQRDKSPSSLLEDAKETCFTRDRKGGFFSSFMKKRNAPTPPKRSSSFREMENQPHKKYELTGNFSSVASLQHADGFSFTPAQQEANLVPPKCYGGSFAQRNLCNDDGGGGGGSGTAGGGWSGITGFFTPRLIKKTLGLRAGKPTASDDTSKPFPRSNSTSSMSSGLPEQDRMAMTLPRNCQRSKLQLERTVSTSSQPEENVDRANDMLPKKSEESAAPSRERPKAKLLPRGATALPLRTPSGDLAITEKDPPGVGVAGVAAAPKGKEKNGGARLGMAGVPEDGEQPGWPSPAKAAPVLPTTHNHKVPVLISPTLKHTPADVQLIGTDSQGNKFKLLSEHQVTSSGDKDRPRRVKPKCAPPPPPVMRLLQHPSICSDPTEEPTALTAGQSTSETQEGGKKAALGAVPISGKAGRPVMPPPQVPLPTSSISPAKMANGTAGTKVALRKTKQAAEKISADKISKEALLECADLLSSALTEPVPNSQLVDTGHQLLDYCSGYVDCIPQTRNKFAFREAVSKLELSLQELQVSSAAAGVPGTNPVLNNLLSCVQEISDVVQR
# Tyrosine-protein kinase HCK (Homo sapiens), sequence (P08631 2-526 limits assumed): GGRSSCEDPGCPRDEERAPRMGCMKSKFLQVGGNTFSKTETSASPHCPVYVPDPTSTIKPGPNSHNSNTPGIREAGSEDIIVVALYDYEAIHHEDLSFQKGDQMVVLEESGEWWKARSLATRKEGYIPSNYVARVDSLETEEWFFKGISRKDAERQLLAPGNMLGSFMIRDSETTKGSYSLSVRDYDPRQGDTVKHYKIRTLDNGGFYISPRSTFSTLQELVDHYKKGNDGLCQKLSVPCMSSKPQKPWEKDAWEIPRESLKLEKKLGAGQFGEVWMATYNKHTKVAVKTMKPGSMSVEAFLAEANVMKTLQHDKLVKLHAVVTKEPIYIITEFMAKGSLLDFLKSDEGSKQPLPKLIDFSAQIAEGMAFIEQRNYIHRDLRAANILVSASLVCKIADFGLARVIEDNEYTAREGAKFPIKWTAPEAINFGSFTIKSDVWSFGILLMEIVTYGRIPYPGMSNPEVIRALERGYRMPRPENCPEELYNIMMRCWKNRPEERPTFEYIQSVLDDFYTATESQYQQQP
# Tyrosine-protein kinase receptor UFO (Homo sapiens), sequence (P30530 whole entry): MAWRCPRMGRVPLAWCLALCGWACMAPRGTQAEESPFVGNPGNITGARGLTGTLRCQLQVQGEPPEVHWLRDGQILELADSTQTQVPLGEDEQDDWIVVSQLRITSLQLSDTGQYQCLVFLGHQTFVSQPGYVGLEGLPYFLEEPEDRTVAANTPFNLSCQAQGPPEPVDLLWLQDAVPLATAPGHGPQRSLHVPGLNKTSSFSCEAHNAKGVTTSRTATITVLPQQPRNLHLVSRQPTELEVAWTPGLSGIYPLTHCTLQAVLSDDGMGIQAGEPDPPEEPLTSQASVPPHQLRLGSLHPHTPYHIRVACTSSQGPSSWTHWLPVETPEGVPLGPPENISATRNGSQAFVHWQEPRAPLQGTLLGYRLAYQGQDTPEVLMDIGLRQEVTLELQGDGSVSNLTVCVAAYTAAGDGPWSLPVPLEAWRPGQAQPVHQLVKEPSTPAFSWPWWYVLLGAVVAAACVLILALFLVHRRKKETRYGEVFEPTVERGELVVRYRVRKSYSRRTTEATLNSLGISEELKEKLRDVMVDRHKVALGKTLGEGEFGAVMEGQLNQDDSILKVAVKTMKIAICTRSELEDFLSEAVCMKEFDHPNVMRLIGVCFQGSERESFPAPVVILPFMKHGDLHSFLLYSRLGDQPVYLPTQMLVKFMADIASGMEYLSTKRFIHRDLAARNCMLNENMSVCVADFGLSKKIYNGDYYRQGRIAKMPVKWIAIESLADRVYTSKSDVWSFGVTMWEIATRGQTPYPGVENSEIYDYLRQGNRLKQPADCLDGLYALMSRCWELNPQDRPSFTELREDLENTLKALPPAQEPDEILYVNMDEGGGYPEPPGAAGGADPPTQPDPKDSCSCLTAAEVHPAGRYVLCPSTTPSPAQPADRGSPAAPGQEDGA
# Epidermal growth factor receptor (Homo sapiens), sequence (P00533 whole entry): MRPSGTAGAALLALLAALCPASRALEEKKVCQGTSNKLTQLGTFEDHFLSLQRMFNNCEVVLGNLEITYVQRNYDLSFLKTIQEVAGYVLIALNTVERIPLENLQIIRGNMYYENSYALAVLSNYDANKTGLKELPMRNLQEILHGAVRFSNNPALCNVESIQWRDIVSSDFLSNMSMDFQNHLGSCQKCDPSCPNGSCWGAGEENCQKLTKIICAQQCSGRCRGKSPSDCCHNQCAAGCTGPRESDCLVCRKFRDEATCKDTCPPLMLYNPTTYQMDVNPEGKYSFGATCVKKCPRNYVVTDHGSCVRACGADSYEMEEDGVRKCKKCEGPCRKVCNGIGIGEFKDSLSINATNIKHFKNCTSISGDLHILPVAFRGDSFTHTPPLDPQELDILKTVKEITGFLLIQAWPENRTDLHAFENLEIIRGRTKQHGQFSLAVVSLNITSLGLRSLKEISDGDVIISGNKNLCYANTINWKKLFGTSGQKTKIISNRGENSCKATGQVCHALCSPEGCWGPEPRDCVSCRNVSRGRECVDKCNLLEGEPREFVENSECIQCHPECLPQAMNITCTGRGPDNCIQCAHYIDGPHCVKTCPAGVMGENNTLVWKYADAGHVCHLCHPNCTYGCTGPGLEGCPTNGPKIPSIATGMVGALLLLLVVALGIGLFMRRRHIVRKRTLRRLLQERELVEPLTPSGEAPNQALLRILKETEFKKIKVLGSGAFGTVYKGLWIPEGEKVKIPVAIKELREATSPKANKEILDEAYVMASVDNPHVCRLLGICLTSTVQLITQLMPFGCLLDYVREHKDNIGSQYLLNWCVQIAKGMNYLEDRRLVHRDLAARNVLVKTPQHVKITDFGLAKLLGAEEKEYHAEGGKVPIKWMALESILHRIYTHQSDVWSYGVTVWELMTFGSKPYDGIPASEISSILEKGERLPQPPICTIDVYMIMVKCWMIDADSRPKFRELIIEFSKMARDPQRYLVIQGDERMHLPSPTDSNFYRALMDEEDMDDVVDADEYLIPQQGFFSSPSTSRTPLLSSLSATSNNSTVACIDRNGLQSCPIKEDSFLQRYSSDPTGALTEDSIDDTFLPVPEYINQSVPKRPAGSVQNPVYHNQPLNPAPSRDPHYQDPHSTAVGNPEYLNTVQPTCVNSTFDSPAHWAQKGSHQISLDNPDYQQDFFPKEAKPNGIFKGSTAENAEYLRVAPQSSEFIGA
# Tyrosine-protein kinase Yes (Homo sapiens), sequence (P07947 2-543 limits assumed): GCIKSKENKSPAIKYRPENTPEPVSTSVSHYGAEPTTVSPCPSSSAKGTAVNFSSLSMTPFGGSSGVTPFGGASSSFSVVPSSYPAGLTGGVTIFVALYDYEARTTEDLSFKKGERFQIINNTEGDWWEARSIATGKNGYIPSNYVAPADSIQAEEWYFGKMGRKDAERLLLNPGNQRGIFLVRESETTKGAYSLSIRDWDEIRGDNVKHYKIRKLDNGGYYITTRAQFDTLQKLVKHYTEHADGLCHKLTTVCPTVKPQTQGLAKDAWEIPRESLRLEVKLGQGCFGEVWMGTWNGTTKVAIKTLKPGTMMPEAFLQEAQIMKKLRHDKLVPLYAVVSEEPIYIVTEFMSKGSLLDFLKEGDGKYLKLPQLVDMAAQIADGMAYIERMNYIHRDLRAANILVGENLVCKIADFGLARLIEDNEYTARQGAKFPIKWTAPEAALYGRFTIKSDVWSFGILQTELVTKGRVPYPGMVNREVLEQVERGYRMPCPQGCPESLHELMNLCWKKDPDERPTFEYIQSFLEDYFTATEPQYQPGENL
inhibition [1],inhibition [2],inhibition [3],inhibition [4],inhibition [5],inhibition [6],inhibition [7],SMILES
inactive,inactive,inactive,inactive,inactive,inactive,Active,Fc1ccc(-c2n[nH]cc2-c2ccncc2)cc1Cl
inactive,inactive,inactive,inactive,inactive,inactive,inactive,Cc1ccc(-n2cnc3cc(Nc4nnc(C)c5ccccc45)ccc32)cc1

# — ChEMBL document CHEMBL2390926, “Identification of novel FLT3 kinase inhibitors” (Eur J Med Chem, 2013)
